Results taken from ChEMBL document CHEMBL1152541, “Staurosporine tethered peptide ligands that target cAMP-dependent protein kinase (PKA): optimization and selectivity profiling” (Bioorg Med Chem, 2009).
*1 amine or outer side, *2 acyl side, *3 side chain or, on linkers, in order; H or OH if unused. Where a SMILES comes first, the peptide text is derived from it. Bridges are numbered along the chain shown (N, C = ends). [ ]: non-standard residue; d: D form. The star is where a group is joined. Staurosporine = CO[C@@H]1[C@H](N(C)*)C[C@H]2O[C@]1(C)n1c3ccccc3c3c4c(c5c6ccccc6n2c5c31)C(=O)NC4; Suc = O=C(CCC(=O)[*:2])[*:1]; Dap = NC[C@H](N)C(=O)O; βAla = NCCC(=O)O

Biological target: Casein kinase I isoform gamma-2 (Homo sapiens) (UniProt P78368)
Sequence (P78368 whole entry, looked up, canonical isoform): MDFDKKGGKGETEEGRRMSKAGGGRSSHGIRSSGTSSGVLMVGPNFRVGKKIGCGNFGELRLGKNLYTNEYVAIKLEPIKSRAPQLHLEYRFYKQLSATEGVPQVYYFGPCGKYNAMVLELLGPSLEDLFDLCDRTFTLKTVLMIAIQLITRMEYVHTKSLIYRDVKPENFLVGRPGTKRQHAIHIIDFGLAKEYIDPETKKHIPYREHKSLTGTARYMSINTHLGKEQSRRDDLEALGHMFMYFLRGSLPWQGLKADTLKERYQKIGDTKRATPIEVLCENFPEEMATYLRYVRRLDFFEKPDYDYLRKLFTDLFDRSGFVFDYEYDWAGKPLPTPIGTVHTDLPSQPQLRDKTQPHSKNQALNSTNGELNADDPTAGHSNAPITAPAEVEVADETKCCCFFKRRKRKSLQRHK
Assay: Binding affinity to human CSNK1G2 at 50 nM by cell-based competition binding assay relative to control in presence of DTT
Procedure, shortened: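 Commercial (Ambit) competitive kinase-binding panel of 90 kinases measured the binding profile. Run under reducing conditions of 7.5 mM DTT. Binding is expressed relative to control.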

CO[C@@H]1[C@H](N(C)C(=O)CCC(=O)NCCC(=O)NCCC(=O)NCCC(=O)NCCC(=O)NCCC(=O)NCCC(=O)NCCC(=O)N[C@H]2CNC(=O)C[C@@H](C(N)=O)NC(=O)CNC(=O)[C@H](Cc3ccccc3)NC(=O)[C@H](C(C)C)NC(=O)[C@H](CCCNC(=N)N)NC(=O)[C@H](Cc3ccccc3)NC(=O)[C@H](C(C)C)NC2=O)C[C@H]2O[C@]1(C)n1c3ccccc3c3c4c(c5c6ccccc6n2c5c31)C(=O)NC4 ({Staurosporine-Suc-βAla-βAla-βAla-βAla-βAla-βAla-βAla}-[Dap]VFRVFGD-NH2; lactam 1-8)
Activity: 100%
